Measurements from ChEMBL document CHEMBL2440006, “Mastering tricyclic ring systems for desirable functional cannabinoid activity” (Eur J Med Chem, 2013).
Activity calls are given as the source filed them. No cut-off for these calls is given here.

Legend:
[1] = molecular target: Cannabinoid receptor 1 (Homo sapiens) (UniProt P21554); experiment: Induction of human CB1 receptor internalization expressed in HEK293 cells at 10 uM relative to CP55940; format: cell-based
Method in brief: (§1)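 Cells stably expressing human CB1 or human CB2 receptors, exposed to test compound alone. […] Mean of two determinations.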

Cannabinoid receptor 2 [2] = molecular target: T1, Cannabinoid receptor 2 (Homo sapiens, UniProt P34972); experiment: Induction of human CB2 receptor internalization expressed in HEK293 cells at 10 uM relative to CP55940; format: cell-based; method in brief: as §1
Cannabinoid receptor 1 = Cannabinoid receptor 1 (Rattus norvegicus, UniProt P20272); experiment: Displacement of [3H]-CP55940 from CB1 receptor in rat brain homogenate after 1.5 hrs by microbeta liquid scintillation counting analysis; format: tissue-based
Method in brief: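 Membranes from rat brain homogenate (CB1) or HEK293 cells expressing human CB2. […] GF/B filtration, then scintillation counting. […] IC50 by three-parameter logistic fit, Ki by Cheng-Prusoff. Three experiments in triplicate.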

[3] = Selectivity ratio of Ki for rat CB1 receptor to Ki for human CB2 receptor
Cannabinoid receptor 2 [4] = molecular target: T1, Cannabinoid receptor 2; experiment: Displacement of [3H]-CP55940 from human CB2 receptor expressed in HEK293 cells after 1.5 hrs by microbeta liquid scintillation counting analysis; format: cell-based
Method in brief: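 Membranes from rat brain homogenate (CB1) or HEK293 cells expressing human CB2. GF/B filtration, then scintillation counting. IC50 by three-parameter logistic fit, Ki by Cheng-Prusoff. Three experiments in triplicate.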

Cannabinoid receptor 2 [5] = molecular target: T1, Cannabinoid receptor 2; experiment: Reduction of CP55940-induced human CB2 receptor internalization expressed in HEK293 cells at 3 uM relative to control; format: cell-based; set-up: scale not given: the % may be the effect or the level left
Cannabinoid receptor 2 [6] = molecular target: T1, Cannabinoid receptor 2; experiment: Inverse agonist activity at human recombinant CB2 receptor expressed in CHO cells after 1 hr by [35S]GTPgammaS binding assay relative to CP55940; format: functional, cell-based
Method in brief: (§2)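 Membranes from CHO cells expressing hCB1 or hCB2, preincubated at least 15 min on ice with 30 μM GDP solution. GTP-γ-[35S] with WGA-PVT SPA beads. Eight concentrations, 0.001–10 μM, in duplicate. Incubated 1 h at room temperature, centrifuged, then a further 1 h before counting. […] Mean of two determinations.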

[7] = molecular target: Cannabinoid receptor 1 (Homo sapiens) (UniProt P21554); experiment: Partial agonist activity at human recombinant CB1 receptor expressed in CHO cells after 1 hr by [35S]GTPgammaS binding assay relative to CP55940; format: functional, cell-based; method in brief: as §2

T1 sequence (P34972 whole entry): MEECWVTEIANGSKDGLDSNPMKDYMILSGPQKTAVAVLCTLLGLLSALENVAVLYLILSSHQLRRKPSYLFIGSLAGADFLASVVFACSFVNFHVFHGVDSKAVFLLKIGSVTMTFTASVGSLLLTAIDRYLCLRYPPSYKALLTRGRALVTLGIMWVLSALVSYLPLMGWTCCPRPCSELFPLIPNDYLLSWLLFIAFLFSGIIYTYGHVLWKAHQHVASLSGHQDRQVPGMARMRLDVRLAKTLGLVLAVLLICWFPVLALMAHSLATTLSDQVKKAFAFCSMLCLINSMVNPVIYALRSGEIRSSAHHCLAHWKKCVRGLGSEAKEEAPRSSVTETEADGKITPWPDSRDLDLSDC
Sequence of Cannabinoid receptor 1 (P20272 whole entry): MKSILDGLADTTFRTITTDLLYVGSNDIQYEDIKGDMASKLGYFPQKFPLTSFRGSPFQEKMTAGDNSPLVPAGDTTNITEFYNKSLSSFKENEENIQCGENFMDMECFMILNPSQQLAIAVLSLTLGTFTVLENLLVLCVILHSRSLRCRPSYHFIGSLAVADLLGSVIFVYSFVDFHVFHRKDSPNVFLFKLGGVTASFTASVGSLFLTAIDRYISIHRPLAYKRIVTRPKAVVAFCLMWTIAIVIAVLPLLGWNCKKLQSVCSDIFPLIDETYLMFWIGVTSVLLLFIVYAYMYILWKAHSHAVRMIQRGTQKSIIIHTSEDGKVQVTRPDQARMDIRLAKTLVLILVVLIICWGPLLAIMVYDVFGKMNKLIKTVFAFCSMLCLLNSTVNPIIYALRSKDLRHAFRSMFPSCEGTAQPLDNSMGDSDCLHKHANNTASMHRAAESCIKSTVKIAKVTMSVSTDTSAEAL
Sequence of Cannabinoid receptor 1 (Homo sapiens) (P21554 whole entry): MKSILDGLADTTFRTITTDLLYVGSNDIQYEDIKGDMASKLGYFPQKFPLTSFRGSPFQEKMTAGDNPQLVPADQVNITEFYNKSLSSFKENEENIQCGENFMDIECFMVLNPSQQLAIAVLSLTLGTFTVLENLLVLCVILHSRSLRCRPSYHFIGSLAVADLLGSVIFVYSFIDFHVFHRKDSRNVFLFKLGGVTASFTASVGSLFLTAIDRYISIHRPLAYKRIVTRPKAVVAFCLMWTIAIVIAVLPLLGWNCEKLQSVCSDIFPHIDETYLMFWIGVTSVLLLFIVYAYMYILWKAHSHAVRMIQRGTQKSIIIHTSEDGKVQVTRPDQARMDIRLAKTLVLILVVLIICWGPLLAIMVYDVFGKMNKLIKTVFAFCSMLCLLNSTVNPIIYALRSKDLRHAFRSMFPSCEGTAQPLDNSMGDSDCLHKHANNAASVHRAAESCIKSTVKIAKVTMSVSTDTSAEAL

| Structure (SMILES) | Activity [1] [%] | Activity (Cannabinoid receptor 2 [2]) [%] | Ki (Cannabinoid receptor 1; read-out: Ki) [nM] | Ratio Ki [3] | Ki (Cannabinoid receptor 2 [4]; read-out: Ki) [nM] | Ki (Cannabinoid receptor 1) | Ki (Cannabinoid receptor 2 [4]; hek293) | Activity (Cannabinoid receptor 2 [5]) | Emax (Cannabinoid receptor 2 [6]) [%] | Emax [7] [%] |
| --- | --- | --- | --- | --- | --- | --- | --- | --- | --- | --- |
| COCCCn1c2ccccc2c2cc(C(=O)N3CCCCC3)ccc21 | 63.2 | 68.1 | 1440 | 8.88 | 83 | – | – | – | – | – |
| CCCCCn1c2ccccc2c2cc(C(=O)NN3CCCCC3)ncc21 | – | – | 354 | 2.07 | 171 | – | – | – | – | – |
| CCCCCn1c2ccccc2c2cc(C(=O)NN3CCCCC3)ccc21 | – | – | – | – | 1610 | Not Active | – | – | – | – |
| CCCCCCCn1c2ccccc2c2cc(C(=O)N3CCCCC3)ccc21 | – | – | 943 | 1.14 | 827 | – | – | – | – | – |
| CCCCCn1c2ccccc2c2cc(CN3CCCCC3)ccc21 | -11.1 | 79.6 | 122 | 0.33 | 370 | – | – | – | – | – |
| CCCCCn1c2ccccc2c2cc(C(=O)NC34CC5CC(CC(C5)C3)C4)ccc21 | – | – | 1450 | 5.03 | 288 | – | – | – | – | – |
| CCCCCn1c2ccccc2c2cc(C(=S)N3CCCCC3)ccc21 | 124 | 63 | 40.6 | 0.82 | 49.6 | – | – | – | – | – |
| CCCCCn1c2ccccc2c2cc(CN3CCN(C)CC3)ccc21 | – | – | 244 | 0.33 | 740 | – | – | – | – | – |
| CCCCCn1c2ccccc2c2cc(C(=O)OCc3ccncc3)ccc21 | – | – | 108 | 0.08 | 1390 | – | – | – | – | – |
| CCCCCn1c2ccccc2c2cc(C(=O)N3CC[N+](C)(C)CC3)ccc21.[I-] | – | – | – | – | – | Not Active | Not Active | – | – | – |
| CC(C)(C)OC(=O)NCCCn1c2ccccc2c2cc(C(=O)N3CCS(=O)(=O)CC3)ccc21 | – | – | – | – | – | Not Active | Not Active | – | – | – |
| O=C(c1ccc2c(c1)c1ccccc1n2CCN1CCCCC1)N1CCCCC1 | – | – | – | – | – | Not Active | Not Active | – | – | – |
| CCCCn1c2ccccc2c2cc(C(=O)N3CCCCC3)ccc21 | 84.8 | 67.9 | 63 | 0.24 | 264 | – | – | – | – | – |
| CCCCCn1c2ccccc2c2cc(C(=O)CN3CCN(C)CC3)ccc21 | – | – | 1500 | 3.78 | 398 | – | – | – | – | – |
| CCCCCn1c2ccc(C(=O)N3CCCCC3)cc2c2ccc(OC)cc21 | 33.4 | -1.1 | – | 1.71 | – | – | – | Active | -76.4 | 30.4 |
| O=C(c1ccc2c(c1)c1ccccc1n2Cc1ccncc1)N1CCCCC1 | 74.9 | 66.3 | 393 | 4.32 | 91 | – | – | – | – | – |
| CCCCCn1c2ccccc2c2cc(C(=O)N3CCS(=O)(=O)CC3)ccc21 | 23.9 | 91.5 | 440 | 1.96 | 225 | – | – | – | – | – |
| CCOC(=O)CCn1c2ccccc2c2cc(C(=O)N3CCS(=O)(=O)CC3)ccc21 | – | – | – | – | – | Not Active | Not Active | – | – | – |
| O=C(c1ccc2[nH]c3ccccc3c2c1)N1CCCCC1 | – | – | – | – | – | Not Active | Not Active | – | – | – |
| CCCCCn1c2ccccc2c2cc(C(=O)NCC(C)(C)C)ncc21 | 34.7 | 0.1 | 43.6 | 1.65 | 26.5 | – | – | > 50% | – | – |
| CCCCCn1c2ccccc2c2cc(C(=O)CN3CCS(=O)(=O)CC3)ccc21 | – | – | 675 | 1.34 | 502 | – | – | – | – | – |
| COC(=O)CCCn1c2ccccc2c2cc(C(=O)N3CCCCC3)ccc21 | 9.4 | 37.3 | 1850 | 8.88 | 208 | – | – | – | – | – |
| CCOC(=O)CCn1c2ccccc2c2cc(C(=O)N3CCN(C)CC3)ccc21 | – | – | – | – | 3380 | Not Active | – | – | – | – |
| CCCCCn1c2ccccc2c2cc(C(=O)OCC)ncc21 | – | – | 1860 | 1.36 | 1370 | – | – | – | – | – |
| NCCCn1c2ccccc2c2cc(C(=O)N3CCCCC3)ccc21 | – | – | – | – | – | Not Active | Not Active | – | – | – |
| CCCCCn1c2ccccc2c2cc(C(=O)c3ccccc3)ccc21 | 77 | 39.3 | 291 | 2.88 | 101 | – | – | > 50% | – | – |
